# Where two headings read alike, the source gives them in different places.
# Legend:
# [1] = patients, peroral; cited from earlier work
# [2] = tested on: human PBMCs; test: HPLC assay of AMPase activity; type: cell-based; settings: 1-100 µM ceritinib; 1 µM eAMP
# Procedure, shortened: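 PBMCs were isolated from buffy coats by density gradient. Cells (2×10^5) were pretreated with test compound (1, 10, 50, 100 µM) for 15 min at 37°C, then given 1 µM eATP (ATPase) or eAMP (AMPase) for 30 min at 37°C. Cells were removed and supernatants 10 kDa-filtered. Etheno-nucleotides were quantified by reversed-phase C8 HPLC (phosphate pH 6.0/methanol gradient; fluorescence 230/410 nm) against standards; singlets, n=2–3.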
# [3] = cited from earlier work
# [4] = cited from earlier work; remark: listed apart in the source
# [5] = molecular target: T1, NPP3 (Homo sapiens, UniProt O14638); test: NPP3 assay; type: biochemical
# T1 sequence (O14638 31-875 limits assumed): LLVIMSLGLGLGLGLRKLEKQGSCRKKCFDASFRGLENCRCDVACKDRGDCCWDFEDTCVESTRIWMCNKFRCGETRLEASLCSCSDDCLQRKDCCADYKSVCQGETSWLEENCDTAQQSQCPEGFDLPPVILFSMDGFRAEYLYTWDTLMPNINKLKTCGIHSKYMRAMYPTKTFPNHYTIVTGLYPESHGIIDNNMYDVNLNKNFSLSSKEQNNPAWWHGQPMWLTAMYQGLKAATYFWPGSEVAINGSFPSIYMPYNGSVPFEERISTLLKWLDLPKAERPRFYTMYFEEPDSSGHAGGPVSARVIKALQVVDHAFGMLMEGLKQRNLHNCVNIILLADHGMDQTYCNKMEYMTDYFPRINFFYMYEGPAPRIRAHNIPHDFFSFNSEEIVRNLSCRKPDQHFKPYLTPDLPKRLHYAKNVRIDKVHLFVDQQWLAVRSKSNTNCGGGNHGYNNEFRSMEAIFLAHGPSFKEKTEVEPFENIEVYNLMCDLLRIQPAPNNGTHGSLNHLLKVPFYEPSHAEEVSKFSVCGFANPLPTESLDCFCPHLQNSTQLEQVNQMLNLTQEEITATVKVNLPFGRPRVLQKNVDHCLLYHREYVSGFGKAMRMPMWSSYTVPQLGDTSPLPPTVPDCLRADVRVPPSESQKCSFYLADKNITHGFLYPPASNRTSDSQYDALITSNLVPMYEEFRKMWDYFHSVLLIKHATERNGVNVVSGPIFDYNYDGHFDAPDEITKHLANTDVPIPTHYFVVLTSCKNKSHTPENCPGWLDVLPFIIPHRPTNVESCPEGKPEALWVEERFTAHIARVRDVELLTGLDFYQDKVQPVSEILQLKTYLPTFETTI
# Procedure, shortened: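 Purified soluble NPP3 (95 ng, Sf9-expressed) was incubated with 50 µM (final) test compound, 2% DMSO and 400 µM p-nitrophenyl thymidine 5'-monophosphate. Reactions were stopped with 1 M NaOH, and p-nitrophenolate was read at 400 nm.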
# [6] = molecular target: T2, human CD39 (Homo sapiens, UniProt P49961); test: CE-UV; type: biochemical
# T2 sequence (P49961 1-510): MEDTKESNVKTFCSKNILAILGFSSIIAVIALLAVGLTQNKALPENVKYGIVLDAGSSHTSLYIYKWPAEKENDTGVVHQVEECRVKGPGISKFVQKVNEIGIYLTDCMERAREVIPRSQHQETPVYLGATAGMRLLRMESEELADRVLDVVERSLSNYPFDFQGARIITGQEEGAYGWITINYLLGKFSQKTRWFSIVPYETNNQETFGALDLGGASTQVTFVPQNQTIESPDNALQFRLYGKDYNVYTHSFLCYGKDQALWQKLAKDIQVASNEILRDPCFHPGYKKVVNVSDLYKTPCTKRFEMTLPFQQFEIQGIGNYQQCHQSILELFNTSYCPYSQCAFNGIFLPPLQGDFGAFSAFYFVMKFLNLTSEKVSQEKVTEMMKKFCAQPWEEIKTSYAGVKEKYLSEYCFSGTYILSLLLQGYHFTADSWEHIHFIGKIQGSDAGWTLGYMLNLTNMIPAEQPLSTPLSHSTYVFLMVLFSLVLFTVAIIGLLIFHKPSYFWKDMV
# Procedure, shortened: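 Recombinant human CD39 (COS-7 membranes) was incubated with test compound (0.1–300 µM) and 100 µM ATP. Buffer: 10 mM HEPES, 2 mM CaCl2, 1 mM MgCl2, pH 7.4; 30 min at 37°C. Reactions were stopped by heating 10 min at 90°C. ATP, ADP and AMP were separated by capillary electrophoresis with UV detection.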
# [7] = molecular target: T3, NTPDase3 (Homo sapiens, UniProt O75355); test: Malachite green assay, NTPDase3 in COS-7 cell membranes; type: biochemical
# T3 sequence (O75355 1-529): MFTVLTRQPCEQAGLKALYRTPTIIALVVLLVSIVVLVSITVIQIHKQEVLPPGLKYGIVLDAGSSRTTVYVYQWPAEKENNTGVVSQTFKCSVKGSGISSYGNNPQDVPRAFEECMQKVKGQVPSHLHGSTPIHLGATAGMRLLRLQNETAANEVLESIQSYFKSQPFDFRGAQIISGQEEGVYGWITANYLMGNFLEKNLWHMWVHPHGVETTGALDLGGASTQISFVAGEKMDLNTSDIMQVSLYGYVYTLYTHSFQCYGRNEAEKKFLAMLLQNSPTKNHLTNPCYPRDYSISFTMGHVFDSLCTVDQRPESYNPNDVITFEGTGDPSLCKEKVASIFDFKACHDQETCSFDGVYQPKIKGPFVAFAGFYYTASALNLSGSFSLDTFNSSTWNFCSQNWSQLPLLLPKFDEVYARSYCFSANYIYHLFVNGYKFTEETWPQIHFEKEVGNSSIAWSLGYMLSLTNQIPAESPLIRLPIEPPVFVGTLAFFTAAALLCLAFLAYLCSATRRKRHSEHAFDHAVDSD
# Procedure, shortened: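 Human NTPDase2, -3 or -8 was expressed in COS-7 membranes (ca. 100 ng protein, adjusted for 10–20% substrate conversion). Enzyme was preincubated 5 min at 37°C with test compound (50 µM single point, or 0.1–300 µM for curves). It was then incubated 15 min at 37°C with 100 µM ATP in HEPES/CaCl2/MgCl2, pH 7.4, ≤2% DMSO. Malachite green absorbance at 600 nm was corrected by a denatured-enzyme blank; n=3.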
structure (smiles),measurement,setting,value
"Cc1cc(Nc2ncc(Cl)c(Nc3ccccc3S(=O)(=O)C(C)C)n2)c(OC(C)C)cc1C1CCNCC1 [ceritinib, Ceritinib]",maximum plasma levels,[1],up to 1.4 µM
same,effect on hydrolysis of eAMP by PBMCs,[2],only a minor effect
same,average concentration in tumor tissue,"[3]; brain tumor patients, after the 10th applied dose, steady state",36 µM
same,range of concentration in tumor tissue,"[3]; brain tumor patients, after the 10th applied dose",2 to 139 µM
same,average concentration in tumor tissue,"[3]; brain tumors, steady-state conditions",36 nmol/g
same,concentration in tumor tissues in some patients,[3],above 100 µM
same,pharmacokinetics in mice versus humans,[4],comparable pharmacokinetics
same,IC50,[5],> 50 µM
same,inhibition at 50 µM,[5]; read-out: % inhibition at 50 µM,1%
same,IC50,[6],13.7 ± 0.6 µM
same,IC50,[7],22.7 ± 4 µM

# Reference: paper PMC9394215 (Journal for Immunotherapy of Cancer, 2022)
